Results: ChEMBL document CHEMBL1667749, “Design & synthesis of N'-[substituted] pyridine-4-carbohydrazides as potential anticonvulsant agents” (Eur J Med Chem, 2011)
Calls of active or inactive are those of the source. The calls are words filed in the database; no cut-off is given here.

Experiments:
Rattus norvegicus [1] = experiment: Acute toxicity in Sprague-Dawley rat assessed as motor impairment at 300 mg/kg, ip after 0.5 hrs; type: organism-based; set-up: dose 300 mg/kg, route intraperitoneal; conditions: in vivo
How it was run: (§1)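 Male albino Sprague Dawley rats, two per dose, given test compound i.p. as a suspension in 0.5% methyl cellulose. Behaviour was closely observed and recorded over 4 h to detect acute motor impairment. Values are scored as animals toxic over animals tested at each time point.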

Rattus norvegicus [2] = experiment: Acute toxicity in Sprague-Dawley rat assessed as motor impairment at 600 mg/kg, ip after 0.5 hrs; type: organism-based; set-up: dose 600 mg/kg, route intraperitoneal; conditions: in vivo; how it was run: as §1
Rattus norvegicus [3] = experiment: Acute toxicity in Sprague-Dawley rat assessed as motor impairment at 600 mg/kg, ip after 1 hr; type: organism-based; set-up: dose 600 mg/kg, route intraperitoneal; conditions: in vivo; how it was run: as §1
Rattus norvegicus [4] = experiment: Acute toxicity in Sprague-Dawley rat assessed as motor impairment at 100 mg/kg, ip after 2 hrs; type: organism-based; set-up: dose 100 mg/kg, route intraperitoneal; conditions: in vivo; how it was run: as §1
Rattus norvegicus [5] = experiment: Acute toxicity in Sprague-Dawley rat assessed as motor impairment at 300 mg/kg, ip after 2 hrs; type: organism-based; set-up: dose 300 mg/kg, route intraperitoneal; conditions: in vivo; how it was run: as §1
Rattus norvegicus [6] = experiment: Acute toxicity in Sprague-Dawley rat assessed as motor impairment at 300 mg/kg, ip after 0.25 hrs; type: organism-based; set-up: dose 300 mg/kg, route intraperitoneal; conditions: in vivo; how it was run: as §1
Mus musculus [7] = experiment: Neurotoxicity in albino CF-1 mouse assessed as motor impairment at 300 mg/kg, ip after 4 hrs by rotarod test; type: toxicity, organism-based; set-up: dose 300 mg/kg, route intraperitoneal; conditions: in vivo
How it was run: (§2)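 Minimal motor impairment in male CF-1 mice by rotorod after i.p. dosing; toxic if animal falls off rotating rod 3 times within 1 min. Screen doses 30, 100, 300 mg/kg; quantitative TD50 (95% confidence interval) determined at time of peak effect.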

Rattus norvegicus [8] = experiment: Toxicity in Sprague-Dawley rat assessed as change in body weight at 600 mg/kg, ip measured after 24 hrs of clonus of one of the fore limbs seizure stage in protected rat; type: organism-based; set-up: dose 600 mg/kg, route intraperitoneal; conditions: in vivo
How it was run: (§3)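 Male Sprague Dawley rats (150–180 g) dosed i.p. then challenged with pilocarpine; body weight change measured 24 h after first Stage III seizure, split by protected and non-protected rats, given ± S.E.M.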

Rattus norvegicus [9] = experiment: Acute toxicity in Sprague-Dawley rat assessed as motor impairment at 300 mg/kg, ip after 1 hr; type: organism-based; set-up: dose 300 mg/kg, route intraperitoneal; conditions: in vivo; how it was run: as §1
Mus musculus [10] = experiment: Neurotoxicity in albino CF-1 mouse assessed as motor impairment at 300 mg/kg, ip after 0.5 hrs by rotarod test; type: toxicity, organism-based; set-up: dose 300 mg/kg, route intraperitoneal; conditions: in vivo; how it was run: as §2
Rattus norvegicus [11] = experiment: Acute toxicity in Sprague-Dawley rat assessed as motor impairment at 300 mg/kg, ip after 4 hrs; type: organism-based; set-up: dose 300 mg/kg, route intraperitoneal; conditions: in vivo; how it was run: as §1
Rattus norvegicus [12] = experiment: Acute toxicity in Sprague-Dawley rat assessed as motor impairment at 600 mg/kg, ip after 4 hrs; type: organism-based; set-up: dose 600 mg/kg, route intraperitoneal; conditions: in vivo; how it was run: as §1
Rattus norvegicus [13] = experiment: Toxicity in Sprague-Dawley rat assessed as change in body weight at 600 mg/kg, ip measured after 24 hrs of clonus of one of the fore limbs seizure stage in non-protected rat; type: organism-based; set-up: dose 600 mg/kg, route intraperitoneal; conditions: in vivo; how it was run: as §3
Rattus norvegicus [14] = experiment: Acute toxicity in Sprague-Dawley rat assessed as motor impairment at 600 mg/kg, ip after 2 hrs; type: organism-based; set-up: dose 600 mg/kg, route intraperitoneal; conditions: in vivo; how it was run: as §1
Rattus norvegicus [15] = experiment: Acute toxicity in Sprague-Dawley rat assessed as motor impairment at 100 mg/kg, ip after 0.25 hrs; type: organism-based; set-up: dose 100 mg/kg, route intraperitoneal; conditions: in vivo; how it was run: as §1
[16] = Octanol-phosphate buffer partition coefficient, log P of the compound at 5 mg, after 24 hrs by UV spectroscopic analysis; type: physicochemical
How it was run: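 5 mg compound added to 10 mL octanol plus 10 mL phosphate buffer in stoppered tube, mechanically shaken 24 h at room temperature, then left in separating funnel 6 h to equilibrate.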

Rattus norvegicus [17] = experiment: Acute toxicity in Sprague-Dawley rat assessed as motor impairment at 100 mg/kg, ip after 0.5 hrs; type: organism-based; set-up: dose 100 mg/kg, route intraperitoneal; conditions: in vivo; how it was run: as §1
Rattus norvegicus [18] = experiment: Acute toxicity in Sprague-Dawley rat assessed as motor impairment at 100 mg/kg, ip after 4 hrs; type: organism-based; set-up: dose 100 mg/kg, route intraperitoneal; conditions: in vivo; how it was run: as §1
Rattus norvegicus [19] = experiment: Acute toxicity in Sprague-Dawley rat assessed as motor impairment at 600 mg/kg, ip after 0.25 hrs; type: organism-based; set-up: dose 600 mg/kg, route intraperitoneal; conditions: in vivo; how it was run: as §1
Rattus norvegicus [20] = experiment: Acute toxicity in Sprague-Dawley rat assessed as motor impairment at 100 mg/kg, ip after 1 hr; type: organism-based; set-up: dose 100 mg/kg, route intraperitoneal; conditions: in vivo; how it was run: as §1
Mus musculus [21] = experiment: Anticonvulsant activity in ip dosed albino CF-1 mouse assessed as dose required to protect against subcutaneous metrazol-induced seizures after 0.5 hrs; type: functional
How it was run: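 Male albino CF-1 mice (18-25 g) received i.p. compound suspended in 0.5% methyl cellulose at 30, 100 and 300 mg/kg. Metrazol at a dose convulsing 97% of animals was given s.c. in the midline neck fold, and mice were observed 30 min in isolation. A clonic spasm of about 3-5 s was the end point. The value is the minimum dose protecting half or more of the mice.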

Mus musculus [22] = experiment: Anticonvulsant activity in albino CF-1 mouse assessed as protection against maximal electroshock-induced seizures at 300 mg/kg, ip after 2 hrs; type: functional, organism-based; set-up: dose 300 mg/kg
How it was run: (§4)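 Male CF-1 mice (18–25 g), i.p. in 0.5% methyl cellulose at 30, 100 and 300 mg/kg; MES: 60 Hz, 50 mA, 0.2 s through tetracaine-primed corneal electrodes; protection = abolished hind limb tonic extension. Value given as minimum dose active in half or more of mice.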

Mus musculus [23] = experiment: Anticonvulsant activity in albino CF-1 mouse assessed as protection against maximal electroshock-induced seizures at 300 mg/kg, ip after 0.5 hrs; type: functional, organism-based; set-up: dose 300 mg/kg; how it was run: as §4
Mus musculus [24] = experiment: Anticonvulsant activity in albino CF-1 mouse assessed as protection against maximal electroshock-induced seizures at 300 mg/kg, ip after 4 hrs; type: functional, organism-based; set-up: dose 300 mg/kg; how it was run: as §4
Mus musculus [25] = experiment: Anticonvulsant activity in albino CF-1 mouse assessed as protection against subcutaneous metrazol-induced seizures at 300 mg/kg, ip after 4 hrs; type: functional, organism-based; set-up: dose 300 mg/kg
How it was run: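 Male CF-1 mice, i.p. at 30, 100, 300 mg/kg in 0.5% methyl cellulose; metrazol dose convulsing 97% of animals injected s.c. in midline neck fold, mice isolated and watched 30 min; protected if no 3–5 s clonic spasm episode of limbs, jaws or vibrissae.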

O=C1Nc2ccccc2/C1=N/NC(=O)c1ccncc1
Activity (Rattus norvegicus [1]): Non-toxic | Activity (Rattus norvegicus [2]): Non-toxic | Activity (Rattus norvegicus [3]): Non-toxic | Activity (Rattus norvegicus [4]): Non-toxic | Activity (Rattus norvegicus [5]): Non-toxic | Activity (Rattus norvegicus [6]): Non-toxic | Activity (Mus musculus [7]): Non-toxic | Activity (Rattus norvegicus [8]): Non-toxic | Activity (Rattus norvegicus [9]): Non-toxic | Activity (Mus musculus [10]): Non-toxic | Activity (Rattus norvegicus [11]): Non-toxic | Activity (Rattus norvegicus [12]): Non-toxic | Activity (Rattus norvegicus [13]): 20 g | Activity (Rattus norvegicus [14]): Non-toxic | Activity (Rattus norvegicus [15]): Non-toxic | logP at 24 h [16]: 1.12 | Activity (Rattus norvegicus [17]): Non-toxic | Activity (Rattus norvegicus [18]): Non-toxic | Activity (Rattus norvegicus [19]): Non-toxic | Activity (Rattus norvegicus [20]): Non-toxic

CCCC(CCC)C(=O)[O-].[Na+] [VALPROATE SODIUM]
Activity (Mus musculus [21]): 300 mg/kg | Activity (Mus musculus [7]): Non-toxic | Activity (Mus musculus [10]): Non-toxic | Activity (Mus musculus [22]): inactive | Activity (Mus musculus [23]): inactive | Activity (Mus musculus [24]): inactive | Activity (Mus musculus [25]): inactive
